# Measurements from ChEMBL document CHEMBL1212871, “Lipophilic phenolic antioxidants: correlation between antioxidant profile, partition coefficients and redox properties” (Bioorg Med Chem, 2010).
# Legend:
# [1] = system: Radical scavenging activity; assay: Antioxidant activity assessed as ratio of IC50 for Trolox to compound for DPPH radical scavenging activity by TEAC assay; format: functional
# How it was run: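 DPPH• (180 µL) received 20 µL ethanolic compound, six concentrations of 1.5 × 10^-5 to 15 × 10^-5 M, prepared in duplicate and assayed in quadruplicate. Absorbance was read every minute for 10 min, then every 5 min for 50 min; ethanol blank = 100% radical. 60-min data were fitted by second-degree polynomial through 100%. TEAC = Trolox IC50 / compound concentration giving 50% bleaching.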
# [2] = Redox potential at pH 7.3 by differential pulse and cyclic voltametry; format: physicochemical
# How it was run: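 Glassy carbon working electrode, potentials vs Ag/AgCl. 0.1 mM compound (diluted from 10 mM ethanol stock) in pH 7.3 phosphate supporting electrolyte, made from 0.2 M K2HPO4 and KH2PO4. Differential pulse voltammetry was run at 5 mV s^-1. Cyclic voltammetry was run at 50 mV s^-1, with scan rates of 10–100 mV s^-1 also examined.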
# [3] = Antioxidant activity assessed as inhibition of AAPH-induced lipid peroxidation in liposomes measured as Trolox equivalent antioxidant capacity; format: functional; details: Liposome
# How it was run: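 Egg phosphatidylcholine LUVs (0.80 mM final) holding a radical-sensitive fluorescent probe were mixed with polyphenol (1.50, 7.50, 15.00 µM final; 1.5% ethanol) and shaken 10 min at 37 °C. Peroxidation was then started with 15.00 mM AAPH. Fluorescence (ex 360/40, em 460/40 nm) was read at 37 °C for 3 h. TEAC = (AUC compound − AUC control)/(AUC Trolox − AUC control). Run in duplicate.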
# [4] = Antioxidant activity assessed as ratio of IC50 for Trolox to compound for ABTS radical scavenging activity after 5 mins by TEAC assay; format: functional
# How it was run: (§1)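 Six ethanolic compound solutions (1.5 × 10^-5 to 15 × 10^-5 M) were made in duplicate, and 20 µL of each was added to 180 µL ABTS•+ in quadruplicate. Absorbance was read every 5 min over 20 min; ethanol blank = 100% radical. Radical % against concentration at 5 or 20 min was fitted by second-degree polynomial through 100%. TEAC = Trolox IC50 / compound concentration giving 50% bleaching.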
# [5] = Antioxidant activity assessed as ratio of IC50 for Trolox to compound for ABTS radical scavenging activity after 20 mins by TEAC assay; format: functional; how it was run: as §1
Redox potential [2] [V],SMILES,Ratio IC50 [1],Ratio [3],Ratio IC50 [4],Ratio IC50 [5]
0.125,CCCCCCOC(=O)CCc1ccc(O)c(O)c1 [HEXYLHYDROCAFFEATE],0.99,3.49,0.96,0.96
0.183,O=C(O)/C=C/c1ccc(O)c(O)c1 [CAFFEIC ACID],1.29,2.23,1.14,1.27
0.162,CCCCCCNC(=O)/C=C/c1ccc(O)c(O)c1 [CAFFEOYLHEXYLAMIDE],1.11,2.41,1.04,1.05
0.388,CCCCCCNC(=O)CCc1ccc(O)c(OC)c1 [HYDROFERULOYLHEXYLAMIDE],,0.68,,
0.139,O=C(O)CCc1ccc(O)c(O)c1 [DIHYDROCAFFEIC ACID],2.05,1.75,1.16,1.41
0.328,CCCCCCOC(=O)/C=C/c1ccc(O)c(OC)c1 [HEXYLFERULATE],,1.13,,
0.175,CCCCCCOC(=O)/C=C/c1ccc(O)c(O)c1 [HEXYLCAFFEATE],0.97,3.55,0.91,0.93
0.322,CCCCCCNC(=O)/C=C/c1ccc(O)c(OC)c1 [FERULOYLHEXYLAMIDE],,1.22,,
0.125,CCCCCCNC(=O)CCc1ccc(O)c(O)c1 [HYDROCAFFEOYLHEXYLAMIDE],1,2.08,1.01,1.02
0.35,COc1cc(/C=C/C(=O)O)ccc1O [FERULATE],,0.79,,
0.41,COc1cc(CCC(=O)O)ccc1O [DIHYDROFERULIC ACID],,0.22,,

SMILES,Redox potential [2] [V],Ratio IC50 [1],Ratio [3],Ratio IC50 [4],Ratio IC50 [5]
CCCCCCOC(=O)CCc1ccc(O)c(OC)c1 [HEXYLHYDROFERULATE],0.434,,0.57,,
